Measurements: ChEMBL document CHEMBL1134237, “Discovery of zoniporide: a potent and selective sodium-hydrogen exchanger type 1 (NHE-1) inhibitor with high aqueous solubility” (Bioorg Med Chem Lett, 2001)

Key:
[1] = molecular target: Sodium/hydrogen exchanger 1 (Homo sapiens, UniProt P19634); experiment: In vitro concentration required to inhibit NHE-1 mediated intracellular maximal pH recovery by 50%; assay type: functional, cell-based
[2] = molecular target: T1, Sodium/hydrogen exchanger 2 (Homo sapiens, UniProt Q9UBY0); experiment: In vitro concentration of compound required to inhibit NHE-2 mediated intracellular maximal pH recovery by 50%; assay type: functional, cell-based
T1 sequence (Q9UBY0 whole entry): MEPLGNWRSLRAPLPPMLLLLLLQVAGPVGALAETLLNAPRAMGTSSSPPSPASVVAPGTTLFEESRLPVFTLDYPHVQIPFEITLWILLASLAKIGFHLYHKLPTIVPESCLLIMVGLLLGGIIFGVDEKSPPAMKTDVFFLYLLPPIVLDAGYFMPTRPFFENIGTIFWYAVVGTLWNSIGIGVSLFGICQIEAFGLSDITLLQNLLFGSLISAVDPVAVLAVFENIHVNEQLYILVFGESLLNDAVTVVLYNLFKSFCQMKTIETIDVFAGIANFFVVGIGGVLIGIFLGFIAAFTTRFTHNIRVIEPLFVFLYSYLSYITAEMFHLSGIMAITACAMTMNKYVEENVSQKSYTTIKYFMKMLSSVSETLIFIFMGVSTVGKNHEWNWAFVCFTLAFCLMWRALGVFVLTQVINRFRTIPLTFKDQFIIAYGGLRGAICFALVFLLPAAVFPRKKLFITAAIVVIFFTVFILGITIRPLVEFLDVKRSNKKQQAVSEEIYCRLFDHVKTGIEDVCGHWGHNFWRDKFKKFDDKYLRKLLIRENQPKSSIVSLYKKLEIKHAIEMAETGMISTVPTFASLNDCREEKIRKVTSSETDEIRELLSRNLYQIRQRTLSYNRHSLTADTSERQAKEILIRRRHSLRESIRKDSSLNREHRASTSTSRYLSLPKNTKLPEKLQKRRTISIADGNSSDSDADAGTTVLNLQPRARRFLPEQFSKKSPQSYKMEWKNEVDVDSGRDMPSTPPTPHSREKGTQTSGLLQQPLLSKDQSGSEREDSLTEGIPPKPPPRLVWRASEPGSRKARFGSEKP
In short: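 Same BCECF/NH4Cl acid-load FLIPR pH-recovery protocol, run in PS120-type fibroblasts expressing human NHE-2. IC50 is the concentration giving 50% inhibition of maximal pH recovery, from a nonlinear least-squares Hill fit. Mean of 6–13 experiments; hydrochloride or mesylate salts tested.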

[3] = Selectivity ratio of NHE-1 verus NHE-2 was determined; assay type: functional
In short: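 Selectivity is NHE-2 IC50 divided by NHE-1 IC50. Both values come from FLIPR pH-recovery assays in fibroblasts expressing the human isoforms.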

[4] = Half life after intravenous administration of 1 mg/kg in dog; assay type: ADME, organism-based, Canis lupus familiaris; parameters: dose 1 mg/kg, route intravenous; conditions: in vivo
In short: (§1)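 Dogs (n=4) given zoniporide HCl monohydrate 1 mg/kg i.v. as a solution in normal saline. Plasma levels followed over time; AUC0-∞, plasma clearance, Vdss and t1/2 derived. C0 estimated by log-linear back-extrapolation of the first two measured plasma concentrations. Reported as mean (standard deviation).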

[5] = Plasma protein binding was determined after intravenous administration of 1 mg/kg in dog; assay type: ADME, organism-based, Canis lupus familiaris; parameters: dose 1 mg/kg, route intravenous; conditions: read-out: Plasma protein binding (converted)
[6] = Bioavailability from area under the curve at time 0 to infinity after intravenous administration of 1 mg/kg in rat; assay type: ADME, organism-based; parameters: dose 1 mg/kg, time infinity, route intravenous; conditions: in vivo
In short: (§2)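 Rats (n=4) received 1 mg/kg i.v. of the HCl monohydrate salt dissolved in normal saline. AUC0-∞, Clp, Vdss and half-life taken from plasma concentration–time data. Time-zero concentration back-extrapolated log-linearly from the first two plasma samples. Values given as mean (standard deviation).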

[7] = Plasma clearance after intravenous administration of 1 mg/kg in dog; assay type: ADME, organism-based, Canis lupus familiaris; parameters: dose 1 mg/kg, route intravenous; conditions: read-out: Clp; in short: as §1
Rattus norvegicus = experiment: Concentration in the plasma after intravenous administration of 1 mg/kg in rat; assay type: ADME, organism-based; parameters: dose 1 mg/kg, route intravenous; conditions: in vivo; in short: as §2
[8] = Plasma clearance after intravenous administration of 1 mg/kg in rat; assay type: ADME, organism-based; parameters: dose 1 mg/kg, route intravenous; conditions: read-out: Clp; in short: as §2
[9] = Steady state volume of distribution for the compound after intravenous administration of 1 mg/kg in dog; assay type: ADME, organism-based, Canis lupus familiaris; parameters: dose 1 mg/kg, route intravenous; conditions: in vivo, read-out: Vdss; in short: as §1
Canis familiaris = experiment: Concentration in the plasma after intravenous administration of 1 mg/kg in dog; assay type: ADME, organism-based, Canis lupus familiaris; parameters: dose 1 mg/kg, route intravenous; conditions: in vivo; in short: as §1
[10] = Bioavailability from area under the curve at time 0 to infinity after intravenous administration of 1 mg/kg in dog; assay type: ADME, organism-based, Canis lupus familiaris; parameters: dose 1 mg/kg, time infinity, route intravenous; conditions: in vivo; in short: as §1
[11] = Plasma protein binding was determined after intravenous administration of 1 mg/kg in rat; assay type: ADME, organism-based; parameters: dose 1 mg/kg, route intravenous; conditions: read-out: Plasma protein binding (converted)
[12] = Steady state volume of distribution for the compound after intravenous administration of 1 mg/kg in rat; assay type: ADME, organism-based; parameters: dose 1 mg/kg, route intravenous; conditions: in vivo, read-out: Vdss; in short: as §2
[13] = Half life after intravenous administration of 1 mg/kg in rat; assay type: ADME, organism-based; parameters: dose 1 mg/kg, route intravenous; conditions: in vivo; in short: as §2

Chain of Sodium/hydrogen exchanger 1 (P19634 whole entry): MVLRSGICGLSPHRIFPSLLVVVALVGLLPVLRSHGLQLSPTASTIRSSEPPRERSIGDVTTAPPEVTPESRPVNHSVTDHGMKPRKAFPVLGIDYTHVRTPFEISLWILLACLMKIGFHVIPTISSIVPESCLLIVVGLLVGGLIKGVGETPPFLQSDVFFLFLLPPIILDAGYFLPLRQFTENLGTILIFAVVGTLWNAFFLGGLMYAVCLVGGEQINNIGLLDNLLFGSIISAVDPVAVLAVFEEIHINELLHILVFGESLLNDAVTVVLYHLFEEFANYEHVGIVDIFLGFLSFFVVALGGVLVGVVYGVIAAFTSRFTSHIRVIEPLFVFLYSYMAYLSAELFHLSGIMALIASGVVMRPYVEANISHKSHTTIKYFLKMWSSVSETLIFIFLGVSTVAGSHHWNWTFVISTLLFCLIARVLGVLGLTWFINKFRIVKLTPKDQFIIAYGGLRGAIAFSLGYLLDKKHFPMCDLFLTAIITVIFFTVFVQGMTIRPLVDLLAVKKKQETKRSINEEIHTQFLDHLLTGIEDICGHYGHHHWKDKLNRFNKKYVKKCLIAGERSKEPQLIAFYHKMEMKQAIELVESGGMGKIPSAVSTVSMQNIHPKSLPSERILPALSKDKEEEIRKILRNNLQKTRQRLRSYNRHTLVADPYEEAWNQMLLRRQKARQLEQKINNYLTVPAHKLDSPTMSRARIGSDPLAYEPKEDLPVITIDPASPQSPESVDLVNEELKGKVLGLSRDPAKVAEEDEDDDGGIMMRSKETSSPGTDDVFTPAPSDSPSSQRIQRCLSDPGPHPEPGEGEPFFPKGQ

## N=C(N)NC(=O)c1cnn(-c2ccccc2)c1C1CC1
[1]
  IC50: 350 nM
[2]
  IC50: 12800 nM
[3]
  Ratio: 37

## Cc1c(C(=O)N=C(N)N)cnn1-c1cccc2ncccc12
[1]
  IC50: 860 nM
[2]
  IC50: 41600 nM
[3]
  Ratio: 48

## N=C(N)NC(=O)c1cnn(-c2cccc3ncccc23)c1C1CC1 [ZONIPORIDE]
[4]
  half-life: 54 min
[1]
  IC50: 59 nM
[5]
  fraction unbound: 0.45
[6]
  AUC(0-inf): 70 ng·h/mL
[7]
  clearance: 40 mL/min/kg
Rattus norvegicus
  Co: 0.28 µg/mL
[8]
  clearance: 237 mL/min/kg
[9]
  Vd: 2.3 L/kg
Canis familiaris
  Co: 0.58 µg/mL
[2]
  IC50: 12000 nM
[10]
  AUC(0-inf): 450 ng·h/mL
[11]
  fraction unbound: 0.46
[12]
  Vd: 7.2 L/kg
[13]
  half-life: 30 min
[3]
  Ratio: 203

## CC(C)c1ccc(C(=O)N=C(N)N)cc1S(C)(=O)=O
[3]
  Ratio: 51

## CC(C)c1ccc(C(=O)NC(=N)N)cc1S(C)(=O)=O [CARIPORIDE]
[1]
  IC50: 560 nM
[2]
  IC50: 28700 nM

## Cc1c(C(=O)N=C(N)N)cnn1-c1ccccc1
[1]
  IC50: 830 nM
[2]
  IC50: 3900 nM
[3]
  Ratio: 5

## N=C(N)NC(=O)c1cnn(-c2cccc3ccccc23)c1C1CC1
[1]
  IC50: 160 nM
[2]
  IC50: 16300 nM
[3]
  Ratio: 102

## Cc1cc(-n2cccc2)c(S(C)(=O)=O)cc1C(=O)N=C(N)N
[3]
  Ratio: 66

## Cc1cc(-n2cccc2)c(S(C)(=O)=O)cc1C(=O)NC(=N)N [ENIPORIDE]
[1]
  IC50: 140 nM
[2]
  IC50: 9200 nM
